According to ChEMBL document CHEMBL1151190, “Acetylated flavonoid glycosides potentiating NGF action from Scoparia dulcis” (2004):
Activity calls are given as the source filed them. No cut-off for these calls is given here.

What was measured:
[1] = test system: PC-12; test: Increase of nerve growth factor-stimulated neurite growth in rat PC12D cells at 100 umol after 48 hrs; format: functional
How it was run: (§1)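 PC12D cells detached with 1 mmol EGTA in PBS for 30 min, seeded at 2 × 10^4 cells/well on poly-L-lysine. After 24 h, switched to medium with 1% fetal calf serum, 2% horse serum, NGF 2 ng/mL plus compound at 10, 30 or 100 µmol (DMSO stocks 50 mmol). Fixed after 48 h with 2% glutaraldehyde, 37 °C, 1 h.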

[2] = test system: PC-12; test: Induction of neurite growth in rat PC12D cells at 30 umol after 48 hrs; format: functional, cell-based
How it was run: (§2)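 No NGF was added. PC12D cells were detached with EGTA/PBS and plated on poly-L-lysine. After 24 h they went into medium with 1% fetal calf serum and 2% horse serum plus compound (DMSO stocks 50 mmol). Cells were fixed after 48 h in 2% glutaraldehyde. The percentage with processes ≥ cell-body diameter was scored by phase-contrast microscopy: 3 fields/well, 6 wells/sample.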

[3] = test system: PC-12; test: Induction of neurite growth in rat PC12D cells at 10 umol after 48 hrs; format: functional, cell-based; how it was run: as §2
[4] = test system: PC-12; test: Induction of neurite growth in rat PC12D cells at 100 umol after 48 hrs; format: functional, cell-based; how it was run: as §2
[5] = test system: PC-12; test: Increase of nerve growth factor-stimulated neurite growth in rat PC12D cells at 10 to 100 umol after 48 hrs; format: functional, cell-based; how it was run: as §1

| Compound | Activity [1] | Activity [2] | Activity [3] | Activity [4] | Activity [5] |
| --- | --- | --- | --- | --- | --- |
| CC(=O)O[C@@H]1[C@@H](O)[C@H](C)O[C@@H](OC[C@H]2O[C@@H](Oc3cc(O)c4c(=O)cc(-c5ccc(O)cc5)oc4c3)[C@H](O)[C@@H](O)[C@@H]2O)[C@@H]1O | 16.1% | inactive | inactive | inactive |  |
| CC(=O)O[C@@H]1[C@@H](O)[C@H](C)O[C@@H](OC[C@H]2O[C@@H](Oc3cc4oc(-c5ccc(O)cc5)cc(=O)c4c(O)c3O)[C@H](O)[C@@H](O)[C@@H]2O)[C@@H]1OC(C)=O |  |  |  |  | inactive |
| CC(=O)O[C@@H]1[C@@H](O)[C@H](C)O[C@@H](OC[C@H]2O[C@@H](Oc3cc(O)c4c(=O)cc(-c5ccc(O)cc5)oc4c3)[C@H](O)[C@@H](O)[C@@H]2O)[C@@H]1OC(C)=O | 14.9% | inactive | inactive | inactive |  |
| C=CCc1ccc(O[C@@H]2O[C@H](CO)[C@@H](O)[C@H](O)[C@H]2O)c(OC)c1 |  |  |  |  | inactive |
